From the M2OR odorant receptor database
Numbering of substitutions follows the chain as printed.

How the values were obtained:
Conditions in all cases: stereoisomer not certain
OR1F12P (Homo sapiens) = biological target: T1, OR1F12P (Homo sapiens) (UniProt Q8NHA8)
T1 sequence (whole entry): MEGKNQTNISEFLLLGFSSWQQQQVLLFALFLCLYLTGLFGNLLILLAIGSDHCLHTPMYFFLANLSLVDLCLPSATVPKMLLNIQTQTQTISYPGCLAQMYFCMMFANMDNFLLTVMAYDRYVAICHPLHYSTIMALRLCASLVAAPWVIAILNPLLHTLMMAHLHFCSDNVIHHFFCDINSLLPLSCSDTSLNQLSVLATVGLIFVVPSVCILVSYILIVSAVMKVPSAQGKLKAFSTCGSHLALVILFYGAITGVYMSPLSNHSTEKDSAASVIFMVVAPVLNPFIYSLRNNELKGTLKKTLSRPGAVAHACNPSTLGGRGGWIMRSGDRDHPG
How it was run: (§1)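 Each entry records the cell line, G-protein, co-transfected protein and tags used. Methods varied with the source, often transient luciferase assays in mammalian cell lines. A receptor–molecule pair is called responsive (active) if the original authors judged its signal statistically different from baseline and non-responsive (inactive) otherwise.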

OR1F1 = test system: T2, OR1F1
T2 sequence (whole entry): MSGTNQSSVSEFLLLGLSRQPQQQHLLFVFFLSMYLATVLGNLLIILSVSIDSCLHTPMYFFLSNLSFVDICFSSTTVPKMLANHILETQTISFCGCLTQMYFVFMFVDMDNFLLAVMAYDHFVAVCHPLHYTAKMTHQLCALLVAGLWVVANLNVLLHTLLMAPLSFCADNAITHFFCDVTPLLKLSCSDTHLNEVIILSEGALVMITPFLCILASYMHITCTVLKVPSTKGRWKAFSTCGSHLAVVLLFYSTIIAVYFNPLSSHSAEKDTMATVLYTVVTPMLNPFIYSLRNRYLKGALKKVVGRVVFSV
How it was run: as §1

OR1G1 (Homo sapiens) = biological target: T3, OR1G1 (Homo sapiens) (UniProt P47890)
T3 sequence (whole entry): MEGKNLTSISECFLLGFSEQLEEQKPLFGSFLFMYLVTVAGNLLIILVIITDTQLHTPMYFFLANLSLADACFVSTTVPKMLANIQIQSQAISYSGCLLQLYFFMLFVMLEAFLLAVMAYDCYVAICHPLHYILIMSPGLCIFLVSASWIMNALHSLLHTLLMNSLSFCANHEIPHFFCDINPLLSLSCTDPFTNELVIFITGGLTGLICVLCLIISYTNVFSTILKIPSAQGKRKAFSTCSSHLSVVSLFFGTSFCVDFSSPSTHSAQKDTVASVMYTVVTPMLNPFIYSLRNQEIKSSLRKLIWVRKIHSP
How it was run: as §1

OR1I1 (Homo sapiens) = biological target: T4, OR1I1 (Homo sapiens) (UniProt O60431)
T4 sequence (whole entry): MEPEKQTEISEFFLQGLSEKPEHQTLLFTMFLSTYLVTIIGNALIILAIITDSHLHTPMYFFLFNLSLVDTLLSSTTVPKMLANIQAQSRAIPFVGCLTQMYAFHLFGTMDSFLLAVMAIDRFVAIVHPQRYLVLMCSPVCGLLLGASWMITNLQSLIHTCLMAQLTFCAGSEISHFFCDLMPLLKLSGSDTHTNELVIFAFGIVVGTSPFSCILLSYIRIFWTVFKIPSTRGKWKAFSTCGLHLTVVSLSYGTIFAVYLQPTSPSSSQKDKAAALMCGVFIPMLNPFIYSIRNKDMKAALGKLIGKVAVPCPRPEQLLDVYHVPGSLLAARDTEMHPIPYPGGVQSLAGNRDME
How it was run: as §1

OR1J1 (Homo sapiens) = biological target: T5, OR1J1 (Homo sapiens) (UniProt Q8NGS3)
T5 sequence (whole entry): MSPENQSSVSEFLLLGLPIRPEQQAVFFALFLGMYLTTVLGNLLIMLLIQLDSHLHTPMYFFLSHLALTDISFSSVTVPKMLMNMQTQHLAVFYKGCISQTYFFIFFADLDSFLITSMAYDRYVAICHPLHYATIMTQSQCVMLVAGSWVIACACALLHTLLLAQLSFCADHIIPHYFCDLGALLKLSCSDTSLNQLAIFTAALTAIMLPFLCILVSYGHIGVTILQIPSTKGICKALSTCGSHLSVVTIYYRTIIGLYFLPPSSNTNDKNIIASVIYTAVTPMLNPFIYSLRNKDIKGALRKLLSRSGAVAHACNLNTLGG
How it was run: as §1

OR1J2 (Homo sapiens) = biological target: T6, OR1J2 (Homo sapiens) (UniProt Q8NGS2)
T6 sequence (whole entry): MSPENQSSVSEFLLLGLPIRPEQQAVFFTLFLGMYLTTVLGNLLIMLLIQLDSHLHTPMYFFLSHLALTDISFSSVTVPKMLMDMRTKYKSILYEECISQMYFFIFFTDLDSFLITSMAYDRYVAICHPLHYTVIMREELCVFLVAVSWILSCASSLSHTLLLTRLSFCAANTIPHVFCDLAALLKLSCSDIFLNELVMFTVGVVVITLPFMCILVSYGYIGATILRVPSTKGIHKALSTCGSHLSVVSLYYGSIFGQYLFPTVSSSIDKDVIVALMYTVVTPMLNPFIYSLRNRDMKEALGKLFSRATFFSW
How it was run: as §1

OR1J4 (Homo sapiens) = biological target: T7, OR1J4 (Homo sapiens) (UniProt Q8NGS1)
T7 sequence (whole entry): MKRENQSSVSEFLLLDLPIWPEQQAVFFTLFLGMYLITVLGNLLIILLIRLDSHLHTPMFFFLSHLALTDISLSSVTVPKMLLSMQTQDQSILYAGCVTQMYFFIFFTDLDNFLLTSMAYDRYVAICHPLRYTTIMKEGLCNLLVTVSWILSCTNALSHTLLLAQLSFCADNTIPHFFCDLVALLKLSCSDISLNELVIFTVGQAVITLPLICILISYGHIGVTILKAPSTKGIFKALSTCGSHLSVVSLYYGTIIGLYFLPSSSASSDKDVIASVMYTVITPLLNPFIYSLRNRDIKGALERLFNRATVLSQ
How it was run: as §1

OR1K1 (Homo sapiens) = biological target: T8, OR1K1 (Homo sapiens) (UniProt Q8NGR3)
T8 sequence (whole entry): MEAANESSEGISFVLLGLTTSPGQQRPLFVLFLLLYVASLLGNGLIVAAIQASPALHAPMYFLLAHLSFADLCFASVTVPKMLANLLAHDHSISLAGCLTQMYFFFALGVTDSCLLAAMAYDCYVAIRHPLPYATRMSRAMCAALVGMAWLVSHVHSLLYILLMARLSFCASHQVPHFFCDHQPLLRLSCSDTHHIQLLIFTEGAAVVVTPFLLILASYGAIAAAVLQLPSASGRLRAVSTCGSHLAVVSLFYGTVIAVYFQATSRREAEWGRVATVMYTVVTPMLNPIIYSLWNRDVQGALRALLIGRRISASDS
How it was run: as §1

OR1L1 = test system: T9, OR1L1
T9 sequence (whole entry): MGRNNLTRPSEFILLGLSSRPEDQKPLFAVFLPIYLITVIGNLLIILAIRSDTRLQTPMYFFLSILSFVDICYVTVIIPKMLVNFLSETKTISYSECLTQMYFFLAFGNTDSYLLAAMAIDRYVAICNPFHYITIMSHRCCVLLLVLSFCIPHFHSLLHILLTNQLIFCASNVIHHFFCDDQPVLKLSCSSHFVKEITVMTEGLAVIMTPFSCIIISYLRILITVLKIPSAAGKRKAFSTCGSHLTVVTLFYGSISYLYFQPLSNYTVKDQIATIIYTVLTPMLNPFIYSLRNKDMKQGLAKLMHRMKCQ
How it was run: as §1

OR1L3 (Homo sapiens) = biological target: T10, OR1L3 (Homo sapiens) (UniProt Q8NH93)
T10 sequence (whole entry): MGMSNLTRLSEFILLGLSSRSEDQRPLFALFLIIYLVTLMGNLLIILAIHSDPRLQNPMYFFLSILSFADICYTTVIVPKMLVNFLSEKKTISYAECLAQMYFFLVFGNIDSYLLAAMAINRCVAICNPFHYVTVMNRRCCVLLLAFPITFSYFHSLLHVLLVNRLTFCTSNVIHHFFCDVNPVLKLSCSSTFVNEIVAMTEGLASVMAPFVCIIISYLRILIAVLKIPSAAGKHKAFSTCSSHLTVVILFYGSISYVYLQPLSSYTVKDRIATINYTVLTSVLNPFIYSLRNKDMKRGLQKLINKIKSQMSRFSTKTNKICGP
How it was run: as §1

OR1L4 (Homo sapiens) = biological target: T11, OR1L4 (Homo sapiens) (UniProt Q8NGR5)
T11 sequence (whole entry): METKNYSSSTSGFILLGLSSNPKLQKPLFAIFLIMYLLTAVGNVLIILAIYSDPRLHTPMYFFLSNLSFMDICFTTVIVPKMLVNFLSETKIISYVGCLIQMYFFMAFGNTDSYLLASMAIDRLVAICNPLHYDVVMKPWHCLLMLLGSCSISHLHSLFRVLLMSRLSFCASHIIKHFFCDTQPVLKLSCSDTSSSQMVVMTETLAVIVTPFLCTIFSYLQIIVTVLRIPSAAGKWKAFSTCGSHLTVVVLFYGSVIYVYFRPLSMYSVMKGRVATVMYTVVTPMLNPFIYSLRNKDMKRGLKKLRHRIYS
How it was run: as §1

OR1L4 = test system: T12, OR1L4
T12 sequence (whole entry): T11 sequence (whole entry) with G234R
How it was run: as §1

OR1L6 = test system: T13, OR1L6
T13 sequence (whole entry): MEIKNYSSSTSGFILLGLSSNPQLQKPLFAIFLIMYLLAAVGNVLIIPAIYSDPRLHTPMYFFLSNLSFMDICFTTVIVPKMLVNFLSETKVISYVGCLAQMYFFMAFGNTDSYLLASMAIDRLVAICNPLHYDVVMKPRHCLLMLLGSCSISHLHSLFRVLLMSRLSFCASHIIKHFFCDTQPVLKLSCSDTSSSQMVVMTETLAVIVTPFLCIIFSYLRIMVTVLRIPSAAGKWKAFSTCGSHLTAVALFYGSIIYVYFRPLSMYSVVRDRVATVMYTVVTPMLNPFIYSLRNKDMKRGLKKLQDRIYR
How it was run: as §1

OR1L8 (Homo sapiens) = biological target: T14, OR1L8 (Homo sapiens) (UniProt Q8NGR8)
T14 sequence (whole entry): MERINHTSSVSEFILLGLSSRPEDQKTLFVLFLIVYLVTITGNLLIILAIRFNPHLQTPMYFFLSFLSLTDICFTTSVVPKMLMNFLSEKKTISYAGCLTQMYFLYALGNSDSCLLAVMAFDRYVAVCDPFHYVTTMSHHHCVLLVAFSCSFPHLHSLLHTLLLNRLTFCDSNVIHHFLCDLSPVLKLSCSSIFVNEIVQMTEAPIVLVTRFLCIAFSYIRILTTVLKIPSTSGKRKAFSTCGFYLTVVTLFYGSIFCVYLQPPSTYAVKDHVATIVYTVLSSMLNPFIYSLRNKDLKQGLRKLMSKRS
How it was run: as §1

OR1L8 T27P R211P = test system: T15, OR1L8 T27P R211P
T15 sequence (whole entry): T14 sequence (whole entry) with T27P, R211P
How it was run: as §1

OR1M1 (Homo sapiens) = biological target: T16, OR1M1 (Homo sapiens) (UniProt Q8NGA1)
T16 sequence (whole entry): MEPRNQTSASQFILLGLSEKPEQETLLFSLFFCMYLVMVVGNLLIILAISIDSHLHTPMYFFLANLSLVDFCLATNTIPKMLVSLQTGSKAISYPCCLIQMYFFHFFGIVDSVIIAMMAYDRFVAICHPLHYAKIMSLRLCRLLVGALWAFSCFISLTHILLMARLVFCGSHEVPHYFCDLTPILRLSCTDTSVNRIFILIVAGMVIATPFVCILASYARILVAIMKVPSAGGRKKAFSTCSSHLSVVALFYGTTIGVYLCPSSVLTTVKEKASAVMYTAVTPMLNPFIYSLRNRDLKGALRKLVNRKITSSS
How it was run: as §1

OR1N1 (Homo sapiens) = biological target: T17, OR1N1 (Homo sapiens) (UniProt Q8NGS0)
T17 sequence (whole entry): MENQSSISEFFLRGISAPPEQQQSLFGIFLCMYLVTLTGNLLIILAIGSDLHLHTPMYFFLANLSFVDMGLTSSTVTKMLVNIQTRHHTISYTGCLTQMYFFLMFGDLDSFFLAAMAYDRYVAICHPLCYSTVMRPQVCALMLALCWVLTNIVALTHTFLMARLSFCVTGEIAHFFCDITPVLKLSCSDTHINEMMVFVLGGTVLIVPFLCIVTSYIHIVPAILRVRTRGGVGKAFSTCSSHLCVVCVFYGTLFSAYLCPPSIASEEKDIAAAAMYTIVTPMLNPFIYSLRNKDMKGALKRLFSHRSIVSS
How it was run: as §1

OR1N2 W37R = test system: T18, OR1N2 W37R
T18 sequence (whole entry): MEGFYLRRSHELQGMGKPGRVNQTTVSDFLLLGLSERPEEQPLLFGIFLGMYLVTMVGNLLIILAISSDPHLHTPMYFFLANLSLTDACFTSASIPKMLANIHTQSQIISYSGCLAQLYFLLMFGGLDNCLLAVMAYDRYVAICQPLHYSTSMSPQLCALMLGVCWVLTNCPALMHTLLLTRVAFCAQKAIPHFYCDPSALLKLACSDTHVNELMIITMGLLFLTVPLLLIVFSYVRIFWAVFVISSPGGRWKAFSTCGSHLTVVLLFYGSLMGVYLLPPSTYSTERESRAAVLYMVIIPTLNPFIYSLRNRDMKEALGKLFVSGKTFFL
How it was run: as §1

Measured: odorant receptor agonist call

CC1=C(O)C(=O)C(C)O1 (stereo not given)
inactive: OR1F12P (Homo sapiens) | OR1F1 | OR1G1 (Homo sapiens) | OR1I1 (Homo sapiens) | OR1J1 (Homo sapiens) | OR1J2 (Homo sapiens) | OR1J4 (Homo sapiens) | OR1K1 (Homo sapiens) | OR1L1 | OR1L3 (Homo sapiens) | OR1L4 (Homo sapiens) | OR1L4 | OR1L6 | OR1L8 (Homo sapiens) | OR1L8 T27P R211P | OR1M1 (Homo sapiens) | OR1N1 (Homo sapiens) | OR1N2 W37R

CCCCCCCCCCO
active: OR1G1 (Homo sapiens)

O=C([O-])CCCCCCCC(=O)[O-].[H+].[H+]
inactive: OR1N1 (Homo sapiens)
